From PubChem
In the library only some 5.1% were active in any assay of this set; here they are far more common.
NF-kB neuron act = raises NF-kB expression in human neuronal cells; NF-kB reporter expression; active compounds read high; fold change at 12.5 µM; hit rate 1.6% among 190,000; in the data active = fold change above about 3.3
STAT3 act = increases IL-6 driven STAT3 reporter signal. U3A cells, IL-6 STAT3-luciferase reporter, luminescence; 100% = signal with IL-6 EC80 alone. hit rate 0.91% among 190,000. activation (% of control), % at 5.6 µM;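 active = activation above the screen-wide mean of compound activation plus 3 SD, cut at about 130% in these data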;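 note: 0% = background luminescence of wells with medium and substrate only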
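system = STAT3-luciferase reporter U3A cells | reagent = IL-6 stimulus at 33 ng/mL final | timing = 1 h compound pre-exposure, 6 h IL-6 stimulation, 37 °C | measured by = luminescence | evaluation = % activation versus median of IL-6-stimulated wells | control set = IL-6-only wells as 100% reference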
STAT1 act = STAT1 signaling activation. hit rate 2.6% among 200,000. AID 932. NIH 3T3 STAT1-luciferase reporter, IFN-gamma, luminescence; 100% = IFN-gamma alone, no compound. activation (% of control), % at 5.5 µM;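 active = activation above the screen-wide mean activation plus 3 SD, cut at about 130% in these data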;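 note: raw ratio to IFN-gamma control signal so 100% means no change and 0% no light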
STAT1 blocker = inhibitors of IFN-gamma induced STAT1 signaling; NIH 3T3 STAT1-luciferase reporter, luminescence; inhibition, % at 5.5 µM; hit rate 0.35% among 200,000; AID 920;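 active = inhibition above a set limit, the mean inhibition across all tested compounds plus 3 SD, cut at about 34% in these data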;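 note: 0% = IFN-gamma with DMSO and 100% = IFN-gamma with 300 µM nifuroxazide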
APP 5'UTR act = activates APP 5'UTR luciferase reporter; hit rate 1% among 190,000; activation, % at 2 µM; SH-SY5Y APP 5'UTR luciferase reporter, luminescence; zero percent = DMSO vehicle wells;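 active = activation above a set limit, based on mean plus 3 SD of controls, cut at about 140% in these data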
STAT3 inh = inhibitors of IL-6 induced STAT3 signaling | U3A cells, IL-6 STAT3-luciferase reporter, luminescence; host cell line lacks STAT1 | inhibition, % at 5.5 µM | hit rate 0.89% among 190,000 | AID 862;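 active = inhibition above the mean inhibition across all screened compounds plus 3 SD, cut at about 44% in these data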;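 note: 0% = DMSO only wells and 100% = 100 µM nifuroxazide control wells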
Active calls of the source: *; . = not tested or not shown.

SMILES | NF-kB neuron act | STAT3 act | STAT1 act | STAT1 blocker | APP 5'UTR act | STAT3 inh
COc1cnn(-c2ccc(C)cc2)c(=O)c1Br | 1.8 | 100 | 121 | -24 | 14 | 11
COc1ccc(C2=Nc3ccccc3OC2)cc1 | 8.4* | 100 | 123 | -25 | 128 | 4
S=C1NCCNC(=S)NCCOCCOCCOCCN1 | 1.1 | 100 | 103 | -3 | 21 | 10
O=C(Cc1ccccc1)Nc1nc2ccccc2s1 | 7.1* | 108 | 125 | -32 | 54 | -8
Cc1cc(C)cc(-n2ccnc2SCC(=O)O)c1 | 1.1 | 96 | 95 | 6 | -16 | 5
Cc1occc1C(=O)N=Nc1c(O)n(C)c2ccccc12 | 3 | 121 | 149* | -55 | 112 | -25
O=C(Nc1ccccc1)N1CCc2ccccc21 | 6.5* | 87 | 146* | -47 | 102 | 18
C#CCNC(=O)C1=C[C@H](c2ccc3c(c2)OCO3)C[C@H](OCc2ccc(CO)cc2)O1 | 0.94 | . | 93 | 9 | 9 | .
CCOC(=O)c1cc(-c2ccccc2)sc1N | 2.4 | 101 | 135* | -38 | 28 | 2
COc1ccc(CNc2oc(-c3ccccc3)nc2C#N)cc1 | 0.95 | 99 | 102 | -2 | -6 | 2
Fc1ccccc1/C=N/Nc1ncnc2ccccc12 | 7.9* | 84 | 127 | -29 | 76 | 26
OCC1(Cc2ccccc2)CCN(Cc2ccc(C(F)(F)F)cc2)CC1 | 1.3 | 102 | 104 | -6 | 12 | 2
Cc1c(C(=O)NCc2ccc3c(c2)OCO3)cccc1[N+](=O)[O-] | 1 | 96 | 98 | 2 | -22 | 6
CCn1nc(C)c(/C=N/NC(=O)c2ccoc2C)c1C | 1.2 | 96 | 140* | -43 | 110 | 8
O=C(CSc1ccccc1C(=O)O)NCc1ccc(Cl)cc1 | 1 | 106 | 100 | 2 | 0 | -11
CCCn1c(N)c(C(=O)COc2ccc(Br)cc2F)c(=O)n(C)c1=O | 1.1 | 84 | 97 | 3 | -17 | 21
CCCCn1c(Cc2ccccc2)nnc1SCC(=O)Nc1cc(C)on1 | 1.1 | 103 | 98 | 1 | -17 | 1
O=C(CCSc1ccccc1)Nc1ccc(OCc2ccccc2)cc1 | 1.2 | 102 | 102 | -3 | 18 | 7
O=[N+]([O-])c1ccc(CN2CCN(Cc3c[nH]c4ccccc34)CC2)cc1 | 0.87 | 111 | 92 | 6 | -10 | -13
O=Cc1c(OCc2ccccc2)ccc2ccccc12 | 1.9 | 102 | 134* | -39 | 50 | 5
CCCn1c(C)cc(C(=O)COC(=O)CN=C2NS(=O)(=O)c3ccccc32)c1C | 1 | 95 | 96 | 4 | 6 | 4
O=C(Nc1cccn2ncnc12)c1ccc(Cl)cc1 | 1.5 | 81 | 106 | -7 | -5 | 29
Cc1ccc(-c2nc3ccccc3o2)cc1NC(=S)NC(=O)c1cccs1 | 2.1 | 105 | 118 | -20 | 61 | 4
CC(C)(O)C(=O)N=Nc1c(O)[nH]c2ccccc12 | 1.5 | 108 | 115 | -17 | 46 | -6
O=C1c2ccccc2C(=O)N1Cc1ccco1 | 1.2 | 102 | 97 | 0 | 11 | 1
SMILES | NF-kB neuron act | STAT3 act | STAT1 act | STAT1 blocker | APP 5'UTR act | STAT3 inh
Cc1ccc(-c2csc(NC(=S)NC(=O)c3cccs3)n2)cc1 | 1.1 | 108 | 106 | -7 | -3 | -7
CCN(CC)CCn1c(NCc2nc3ccccc3n2Cc2ccccc2)nc2ccccc21 | 0.74 | 112 | 97 | 3 | 9 | -8
Oc1ccc(-c2csc(NCc3ccco3)n2)cc1 | 3.7* | 97 | 114 | -16 | 24 | 9
CCCc1ccc(-c2ccc(C(=O)O)cc2)nc1 | 2.6 | 84 | 131* | -36 | 92 | 23
Cc1cccc(NC(=O)/C=C/c2ccc(Cl)cc2)n1 | 1.2 | 71 | 139* | -44 | 182* | 36
O=[N+]([O-])c1cccc(S(=O)(=O)c2ccc(NCCO)c([N+](=O)[O-])c2)c1 | 0.37 | 97 | 90 | 9 | -2 | 9
Cc1cccc(-c2noc(-c3ccoc3C)n2)c1 | 2.1 | 100 | 150* | -53 | 105 | 0
NC(=NC(=O)c1ccccc1)N1N=CCC1c1ccccc1 (configuration not stated) | 1.1 | 108 | 100 | -3 | 11 | -4
Cc1cc(OCC(=O)N(C)C2CCCCC2)ccc1Cl | . | 83 | 122 | -26 | 142* | 24
Nc1ccccc1Nc1cc(-c2ccccc2)nn1-c1ccccc1 | 1.2 | 99 | 109 | -10 | -3 | 4
COc1ccc(S(=O)(=O)Nc2ccc(O)c3ccccc23)cc1 | 0.73 | 134* | 99 | 2 | -9 | -37
COc1cccc(-c2cc3nc4c(c(NCC(C)(C)CN(C)C)n3n2)CCCC4)c1 | 0.9 | 108 | 140* | -45 | 103 | -8
Cc1ccc(Nc2nc(COC(=O)COc3ccc(C=O)cc3)cs2)cc1 | 2.1 | 102 | 131* | -35 | 32 | -3
CCOC(=O)c1ccc(N/C=C/C(=O)c2ccccc2)cc1 | 4.8* | 82 | 118 | -21 | 164* | 24
Cc1nonc1OCCNCc1c(C(=O)N(C)C)nc2ccc(Cl)cn12 | 1 | 94 | 99 | 0 | 11 | 8
O=C(OCc1cn(-c2ccc(Cl)c(Cl)c2)nn1)c1ccccc1 | 1.1 | 97 | 101 | -2 | -1 | 4
O=C(NCCCn1ccnc1)c1cc(-c2cccs2)on1 | 11* | 123 | 147* | -51 | 19 | -26
Cc1nc2ccc(C(=O)N3c4ccccc4CC3C)cc2s1 (configuration not stated) | 1.6 | 97 | 86 | 13 | -4 | 6
COc1ccc2c(c1)CC/C(=C\Nc1ccc3c(c1)OCO3)C2=O | 3.8* | 75 | 130* | -32 | 31 | 29
CC(=O)Nc1nc(C2COc3ccccc3O2)cs1 (configuration not stated) | 5* | 89 | 145* | -50 | 168* | 22
Cc1nc(NC(=O)c2ccccc2)nc2cc3c(cc12)OCO3 | 1.6 | 110 | 129* | -33 | 34 | -9
COC(=O)CCC(=O)Nc1ccc(N=Nc2ccccc2)cc1 | 2.6 | 95 | 133* | -37 | 54 | 17
Nc1c(C(=O)N2CCOCC2)sc2nc3c(cc12)CCC3 | 3.4* | 90 | 122 | -26 | 109 | 14
O=C(c1ccc(S(=O)(=O)N2CCOCC2)cc1)N(c1cccc(Cl)c1)C1C=CS(=O)(=O)C1 (configuration not stated) | 0.99 | 94 | 96 | 3 | -4 | 14
O=C(/C(=C/c1ccc(Cl)cc1)c1nc2ccccc2[nH]1)c1ccccc1 | 8* | 93 | 104 | -4 | 84 | 13
